Structures are written as SMILES. Calls of active or inactive are those of the source. The rule behind the calls is not given here.

Data set [1] in a line: Cytotoxicity against human 2008/MRP1 cells after 5 days by MTS assay. It is filed as cell-based. To be noted: 2008/MRP1, 120 h. On the technique in general: Tetrazolium assays rely on reduction of a dye to a coloured formazan, in cell work by metabolically active cells.
A short description of data set [2]: Cytotoxicity against human 2008/P cells after 5 days by MTS assay. The format is cell-based. The note with it: 120 h.
Data set [3] can be described thus: Cytotoxicity against human 2008/P cells at 0.5 uM after 5 days by MTS assay. It is filed as cell-based. The note with it: 120 h.
Data set [4] in a line: Cytotoxicity against human 2008/MRP1 cells at 0.5 uM by MTS assay. It is filed as cell-based. To be noted: 2008/mrp1, 0.5 µM.
The target in data set [5] is T1, Multidrug resistance-associated protein 1 (Homo sapiens, UniProt P33527). Briefly: Reversal of MRP1-mediated doxorubicin resistance in human 2008/MRP1 cells assessed as ratio of doxorubicin IC50 to doxorubicin IC50 in presence of compound at 0.5 uM. To be noted: 2008/mrp1, 0.5 µM. The format is cell-based.
In data set [6] the target is ATP-binding cassette sub-family C member 2 (Homo sapiens, UniProt Q92887). As to the kind of experiment: Inhibition of MRP2.
The next data set is filed under the species Homo sapiens. As to the kind of experiment: Increase in doxorubicin accumulation in doxorubicin-co-incubated human 2008/P cells at 3 uM after 120 mins by spectrofluorimetry. It is filed as functional. In short, it runs like this:
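5 × 10^5 cells of the parental ovarian line incubated 120 min at 37 °C with 20 μM doxorubicin plus 3 μM modulator, 0.3% DMSO as vehicle control. Cells washed twice with cold PBS pH 7.4 and lysed in 0.75 M HCl/0.2% Triton X-100 in isopropanol, then 20 min at 37 °C. Supernatant fluorescence read at ex 460/em 610 nm. Duplicate, three repeats, mean ± SEM.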

Another data set concerns Mus musculus. As to the kind of experiment: Potentiation of vincristine-efficacy in nude mouse model assessed as regression of tumor volume at 8 mg/kg in presence of 0.5 mg/kg vincristine. It is filed as functional.
Data set [7] addresses T1, Multidrug resistance-associated protein 1. Briefly: Reversal of MRP1-mediated doxorubicin resistance in doxorubicin co-incubated human 2008/MRP1 cells assessed as effect on doxorubicin accumulation at […] after 120 mins by spectrofluorimetry. The format is cell-based. To be noted: 2008/mrp1, 2 h.
Data set [8] has the same target. As to the kind of experiment: Reversal of MRP1-mediated doxorubicin resistance in doxorubicin co-incubated human 2008/MRP1 cells assessed as increase in doxorubicin accumulation at 3 uM after 120 mins by spectrofluorimetry relative to control. It is filed as cell-based. To be noted: 2008/mrp1, 2 h.
The nature of data set [9]: Anticancer activity against human 2008/P cells after 5 days by MTS assay. The format is functional, cell-based. The note with it: 120 h.
Data set [10] can be described thus: Anticancer activity against human 2008/MRP1 cells after 5 days by MTS assay. It is filed as functional, cell-based. To be noted: 2008/MRP1, 120 h.
A short description of data set [11]: Selectivity ratio of IC50 for human 2008/MRP1 cells to IC50 for human 2008/P cells. It is filed as functional. A digest of the protocol:
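Ratio of doxorubicin or etoposide IC50 in the MRP1 transfectant to IC50 in the parental line. Both IC50 values come from the 5-day MTS proliferation assay without modulator.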

T1 sequence (P33527 whole entry): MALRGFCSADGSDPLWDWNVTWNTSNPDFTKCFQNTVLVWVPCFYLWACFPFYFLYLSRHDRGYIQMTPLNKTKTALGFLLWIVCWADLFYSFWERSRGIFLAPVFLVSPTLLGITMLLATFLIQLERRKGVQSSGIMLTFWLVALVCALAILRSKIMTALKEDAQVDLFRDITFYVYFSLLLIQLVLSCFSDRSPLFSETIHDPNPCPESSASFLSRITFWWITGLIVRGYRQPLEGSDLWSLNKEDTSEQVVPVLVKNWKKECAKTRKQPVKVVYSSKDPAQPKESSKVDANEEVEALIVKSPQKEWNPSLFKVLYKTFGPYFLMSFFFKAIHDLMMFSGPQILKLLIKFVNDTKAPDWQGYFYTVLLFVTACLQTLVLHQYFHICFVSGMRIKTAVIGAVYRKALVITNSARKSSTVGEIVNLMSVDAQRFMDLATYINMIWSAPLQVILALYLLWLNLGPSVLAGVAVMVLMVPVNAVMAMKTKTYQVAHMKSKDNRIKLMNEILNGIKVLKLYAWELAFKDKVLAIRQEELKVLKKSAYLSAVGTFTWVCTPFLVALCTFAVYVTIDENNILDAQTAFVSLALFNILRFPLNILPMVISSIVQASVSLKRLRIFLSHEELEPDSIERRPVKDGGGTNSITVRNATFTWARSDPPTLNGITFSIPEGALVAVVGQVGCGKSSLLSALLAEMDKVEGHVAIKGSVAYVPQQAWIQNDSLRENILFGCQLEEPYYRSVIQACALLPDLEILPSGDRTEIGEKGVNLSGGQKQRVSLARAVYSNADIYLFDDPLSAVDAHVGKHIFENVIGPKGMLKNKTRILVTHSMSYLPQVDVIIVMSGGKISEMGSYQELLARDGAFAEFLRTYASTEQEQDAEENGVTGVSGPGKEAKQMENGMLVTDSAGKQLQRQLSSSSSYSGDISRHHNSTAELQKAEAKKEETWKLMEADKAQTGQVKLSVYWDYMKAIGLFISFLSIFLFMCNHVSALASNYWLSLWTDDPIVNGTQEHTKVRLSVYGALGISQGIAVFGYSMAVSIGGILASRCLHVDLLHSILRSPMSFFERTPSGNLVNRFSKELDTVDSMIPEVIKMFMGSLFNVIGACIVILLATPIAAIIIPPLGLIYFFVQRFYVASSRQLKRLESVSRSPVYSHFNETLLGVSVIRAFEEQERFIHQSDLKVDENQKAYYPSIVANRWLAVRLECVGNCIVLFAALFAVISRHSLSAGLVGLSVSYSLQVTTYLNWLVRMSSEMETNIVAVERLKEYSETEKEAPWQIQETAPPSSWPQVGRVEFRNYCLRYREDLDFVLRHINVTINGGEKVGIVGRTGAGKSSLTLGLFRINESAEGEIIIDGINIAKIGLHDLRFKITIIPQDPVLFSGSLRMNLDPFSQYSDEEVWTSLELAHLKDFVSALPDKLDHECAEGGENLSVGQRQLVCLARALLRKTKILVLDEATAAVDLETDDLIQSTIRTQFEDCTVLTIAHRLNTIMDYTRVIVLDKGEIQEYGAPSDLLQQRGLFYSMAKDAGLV
Chain of ATP-binding cassette sub-family C member 2 (Q92887 whole entry): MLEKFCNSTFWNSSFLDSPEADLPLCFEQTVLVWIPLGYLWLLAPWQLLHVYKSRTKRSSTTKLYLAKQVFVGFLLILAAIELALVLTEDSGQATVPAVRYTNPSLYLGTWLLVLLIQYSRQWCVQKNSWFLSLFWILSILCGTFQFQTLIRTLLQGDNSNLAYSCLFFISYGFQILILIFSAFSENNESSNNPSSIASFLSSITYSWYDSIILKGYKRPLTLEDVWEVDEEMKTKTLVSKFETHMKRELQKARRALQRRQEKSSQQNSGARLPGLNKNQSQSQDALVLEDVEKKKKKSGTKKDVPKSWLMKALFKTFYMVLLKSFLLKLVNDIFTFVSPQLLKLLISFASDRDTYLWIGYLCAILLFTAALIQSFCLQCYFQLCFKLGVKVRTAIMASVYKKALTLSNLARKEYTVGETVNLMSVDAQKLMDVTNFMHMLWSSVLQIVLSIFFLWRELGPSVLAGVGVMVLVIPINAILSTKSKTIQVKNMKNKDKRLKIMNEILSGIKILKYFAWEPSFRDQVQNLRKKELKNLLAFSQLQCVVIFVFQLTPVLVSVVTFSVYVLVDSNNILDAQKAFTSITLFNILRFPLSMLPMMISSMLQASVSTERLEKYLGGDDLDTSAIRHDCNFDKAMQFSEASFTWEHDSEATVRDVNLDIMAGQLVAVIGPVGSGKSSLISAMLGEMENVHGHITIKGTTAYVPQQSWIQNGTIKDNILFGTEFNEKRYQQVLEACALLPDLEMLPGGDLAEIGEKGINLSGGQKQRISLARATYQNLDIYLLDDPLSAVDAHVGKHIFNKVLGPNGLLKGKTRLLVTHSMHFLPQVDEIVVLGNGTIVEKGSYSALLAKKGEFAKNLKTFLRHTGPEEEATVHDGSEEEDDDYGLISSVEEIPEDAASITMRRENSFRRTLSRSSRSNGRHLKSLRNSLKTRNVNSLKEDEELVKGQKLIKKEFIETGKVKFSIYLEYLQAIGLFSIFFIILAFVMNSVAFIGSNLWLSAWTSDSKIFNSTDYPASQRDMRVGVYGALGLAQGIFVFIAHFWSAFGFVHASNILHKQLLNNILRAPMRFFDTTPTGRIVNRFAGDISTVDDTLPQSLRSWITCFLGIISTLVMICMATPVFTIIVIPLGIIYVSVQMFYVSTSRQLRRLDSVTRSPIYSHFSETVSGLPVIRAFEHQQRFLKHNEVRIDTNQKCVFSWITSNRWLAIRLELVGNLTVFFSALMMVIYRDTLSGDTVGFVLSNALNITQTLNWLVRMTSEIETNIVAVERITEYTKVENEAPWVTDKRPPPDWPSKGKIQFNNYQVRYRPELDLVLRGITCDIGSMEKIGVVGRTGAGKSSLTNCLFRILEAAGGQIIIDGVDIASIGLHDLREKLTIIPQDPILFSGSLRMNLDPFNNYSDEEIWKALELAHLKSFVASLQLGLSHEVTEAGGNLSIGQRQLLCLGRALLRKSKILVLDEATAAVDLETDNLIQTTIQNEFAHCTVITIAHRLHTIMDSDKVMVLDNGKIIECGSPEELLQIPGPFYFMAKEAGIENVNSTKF

What is called IC50 is the concentration that gives 50% inhibition. Lower therefore signals greater potency. For `O=c1cc(-c2ccc(OCCOCCOCCOCCOCCOCCOc3ccc(-c4cc(=O)c5ccccc5o4)cc3)cc2)oc2ccccc12`, the IC50 in data set [1] turned out to be 2.8 µM; in data set [2], 3.7 µM. For the same compound, the Activity entry was “Non-toxic” in data set [3], “Non-toxic” in [4] and 7.8 in [5].
`O=c1cc(-c2ccc(OCCOCCOCCOCCOCCOCCOCCOCCOCCOc3ccc(-c4cc(=O)c5ccccc5o4)cc3)cc2)oc2ccccc12`: the Activity result in data set [3] and in data set [4] was “Non-toxic” each time.
`O=c1c(O)c(-c2cc(O)c(O)c(O)c2)oc2cc(O)cc(O)c12` [MYRICETIN]: in data set [6], the IC50 is 22 µM.
On to `Cc1ccc2c(=O)cc(-c3ccc(OCCOCCOCCOCCOCCOc4ccc(-c5cc(=O)c6ccc(C)cc6o5)cc4)cc3)oc2c1`, for which the IC50 in [1] is 53.3 µM; in data set [2] it was 60.6 µM. Also, the Activity entry in data set [3] and in data set [4] was “Non-toxic” throughout.
Regarding `Cc1ccc2oc(-c3ccc(OCCOCCOCCOCCOc4ccc(-c5cc(=O)c6cc(C)ccc6o5)cc4)cc3)cc(=O)c2c1`, the values for the IC50 in [1] and in data set [2] were greater than 77 µM and greater than 100 µM, respectively. Besides, the Activity result in data set [3] and in data set [4] was “Non-toxic” throughout.
For `O=c1cc(-c2ccc(OCCOCCOCCOCCOCCOCCOCCOc3ccc(-c4cc(=O)c5ccccc5o4)cc3)cc2)oc2ccccc12`, the Activity result in data set [3] and in [4] was “Non-toxic” throughout.
Take `Cc1ccc2oc(-c3ccc(OCCOCCOCCOCCOCCOCCOc4ccc(-c5cc(=O)c6cc(C)ccc6o5)cc4)cc3)cc(=O)c2c1`: the IC50 in [1] and in data set [2] was greater than 100 µM throughout. Besides, the Activity entry in data set [3] and in data set [4] was “Non-toxic” throughout.
Consider `CN(C)C(=O)CCSC(SCCC(=O)O)c1cccc(/C=C/c2ccc3ccc(Cl)cc3n2)c1` (centres undefined), for which the outcome in the data set filed under Homo sapiens was inactive.
With `Cc1ccc2c(=O)cc(-c3ccc(OCCOCCOCCOCCOCCOCCOc4ccc(-c5cc(=O)c6ccc(C)cc6o5)cc4)cc3)oc2c1`, the IC50 in data set [1] came out at 10.2 µM; in data set [2], 6.1 µM. For the same compound, the Activity result in data set [3] and in data set [4] was “Non-toxic” throughout.
`Cc1onc2c1c(=O)n([C@H]1CCC[C@@H](CNC(=O)c3ccccc3)C1)c1cccc(Cl)c21`: in the data set with Mus musculus, the Activity was determined as 63%.
Regarding `Cc1c(-c2ccc(OCCOCCOCCOCCOCCOCCOc3ccc(-c4oc5ccccc5c(=O)c4C)cc3)cc2)oc2ccccc2c1=O`, the Activity result in data set [3] and in data set [4] was “Non-toxic” in each case.
Take `O=c1cc(-c2ccc(OCCOCCOCCOCCOCCOCCOc3ccc(-c4cc(=O)c5ccc(F)cc5o4)cc3)cc2)oc2cc(F)ccc12`: the IC50 in [1] is 5.2 µM; in data set [2], 4.4 µM. Further, the Activity result in [3] and in [4] was “Non-toxic” in each case.
Turning to `COc1ccc(CCN(C)CCCC(C#N)(c2ccc(OC)c(OC)c2)C(C)C)cc1OC` (centres undefined), in the data set listed under Homo sapiens, the outcome was inactive.
`CCc1ccc2oc(-c3ccc(OCCOCCOCCOCCOCCOCCOc4ccc(-c5cc(=O)c6cc(CC)ccc6o5)cc4)cc3)cc(=O)c2c1`: the IC50 was 76.2 µM in [1] and greater than 96 µM in [2]. Besides, the Activity result in [3] and in [4] was “Non-toxic” each time.
As to `CCCN(CCC)S(=O)(=O)c1ccc(C(=O)O)cc1` [PROBENECID], in the data set filed under Homo sapiens, the result was inactive. In addition, the Activity entry in data set [7] and in data set [8] was “Not Active” each time.
Take `CCc1ccc2oc(-c3ccc(OCCOCCOCCOCCOc4ccc(-c5cc(=O)c6cc(CC)ccc6o5)cc4)cc3)cc(=O)c2c1`: the IC50 in data set [1] came out at 69.5 µM; in data set [2] it was 77.7 µM. The Activity entry in [3] and in data set [4] was “Non-toxic” throughout.
Regarding `O=c1cc(-c2ccc(OCCOCCOCCOCCOc3ccc(-c4cc(=O)c5c(O)cc(O)cc5o4)cc3)cc2)oc2cc(O)cc(O)c12`, the IC50 in data set [1] and in [2] was greater than 100 µM in each case.
On to `Cc1ccc2c(=O)cc(-c3ccc(OCCOCCOCCOCCOc4ccc(-c5cc(=O)c6ccc(C)cc6o5)cc4)cc3)oc2c1`, for which the IC50 in data set [1] and in data set [2] was greater than 100 µM throughout. The Activity entry in data set [3] and in data set [4] was “Non-toxic” in each case.
As for `Cc1ccc2oc(-c3ccc(OCCOCCOCCOCCOCCOc4ccc(-c5cc(=O)c6cc(C)ccc6o5)cc4)cc3)cc(=O)c2c1`, the outcome in the data set filed under Homo sapiens was Active. Besides, the IC50 in [1] and in data set [2] was greater than 100 µM throughout. Also, the Activity result in [3] and in [4] was “Non-toxic” in each case.
`CCc1ccc2oc(-c3ccc(OCCOCCOCCOCCOCCOc4ccc(-c5cc(=O)c6cc(CC)ccc6o5)cc4)cc3)cc(=O)c2c1`: the IC50 stood at 46.1 µM in data set [1] and 62.6 µM in data set [2]. The Activity result in data set [3] and in [4] was “Non-toxic” in each case.
Take `O=c1cc(-c2ccc(OCCOCCOCCOCCOCCOCCOCCOCCOCCOCCOCCOCCOCCOc3ccc(-c4cc(=O)c5ccccc5o4)cc3)cc2)oc2ccccc12`: the Activity entry in data set [3] and in [4] was “Non-toxic” each time.
In the case of `COc1cccc2c1C(=O)c1c(O)c3c(c(O)c1C2=O)C[C@@](O)(C(=O)CO)C[C@@H]3O[C@H]1C[C@H](N)[C@H](O)[C@H](C)O1` [DOXORUBICIN], the half-maximal inhibitory concentration (IC50) turned out to be 0.063 µM in [9] and 0.577 µM in [10]. The “Ratio IC50” value in data set [11] is listed as 9.2.
For the compound `O=c1cc(-c2ccc(OCCOCCOCCOCCOCCOc3ccc(-c4cc(=O)c5ccc(F)cc5o4)cc3)cc2)oc2cc(F)ccc12`, the IC50 in data set [1] was found to be 8.9 µM; in data set [2] it was 17.5 µM. The Activity result in data set [3] and in data set [4] was “Non-toxic” throughout.
As to `Cc1c(-c2ccc(OCCOCCOCCOCCOCCOc3ccc(-c4oc5ccccc5c(=O)c4C)cc3)cc2)oc2ccccc2c1=O`, the Activity result in data set [3] and in data set [4] was “Non-toxic” in each case.
In the case of `O=c1cc(-c2ccc(OCCOCCOCCOc3ccc(-c4cc(=O)c5c(O)cc(O)cc5o4)cc3)cc2)oc2cc(O)cc(O)c12`, the concentration for half-maximal inhibition (IC50) in data set [1] and in [2] was greater than 100 µM in each case.
Take `O=c1cc(-c2ccc(OCCOCCOCCOCCOc3ccc(-c4cc(=O)c5ccccc5o4)cc3)cc2)oc2ccccc12`: the IC50 in [1] is greater than 93 µM; in data set [2], greater than 100 µM.
On to `O=c1cc(-c2ccc(OCCOCCOCCOCCOCCOCCOCCOc3ccc(-c4cc(=O)c5c(O)cc(O)cc5o4)cc3)cc2)oc2cc(O)cc(O)c12`, for which the Activity in [5] amounted to 1.5.
For `O=c1cc(-c2ccc(OCCOCCOCCOCCOCCOCCOCCOCCOc3ccc(-c4cc(=O)c5ccccc5o4)cc3)cc2)oc2ccccc12`, the Activity result in data set [3] and in data set [4] was “Non-toxic” each time.

These data come from ChEMBL document CHEMBL1152445, “Modulation of multidrug resistance protein 1 (MRP1/ABCC1)-mediated multidrug resistance by bivalent apigenin homodimers and their derivatives” (J Med Chem, 2009).
